Reference: ChEMBL document CHEMBL4823320, “SAR of novel benzothiazoles targeting an allosteric pocket of DENV and ZIKV NS2B/NS3 proteases” (Bioorg Med Chem, 2021)
The source made the active and inactive calls. No cut-off for these calls is given here.

Tests used:
[1] = system: dengue virus type 2; experiment: Antiviral activity against DENV2 New Guinea C infected in human Huh7 cells assessed as decrease in viral RNA expression at 10 uM measured up to 72 hrs by firefly luciferase assay; assay type: functional, organism-based; details: Huh-7, time hrs <=72
How it was run: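 Huh7 cells electroporated with in vitro transcribed DENV2 NGC subgenomic replicon RNA (firefly luciferase), 4×10^6 cells per 10 µg RNA. Compound at 10 µM or DMSO is added 4 h post-electroporation in medium with 15 mM HEPES and replenished at 48 h. Lysates are taken at 4–96 h and replication is expressed relative to the 4 h input value. Duplicate luminometer reads; mean ± SD, n = 3.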

[2] = Inhibition of DENV2 NS2B-NS3 protease T120A/N167Q mutant expressed in Escherichia coli BL21(DE3) using Boc-Gly-Arg-Arg-AMC as substrate by FRET assay; design: species or system dengue virus type 2
How it was run: (§1)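 Recombinant His-tagged NS2B/NS3 protease, expressed in E. coli BL21-Gold (DE3) (1 mM IPTG, 20 °C, 16 h) and purified by Ni affinity and size exclusion. Assayed in 50 mM Tris pH 9.0, 20% glycerol, 1 mM Chaps, with 100 μM Boc-Gly-Arg-Arg-AMC. Fluorescence read every 30 s for 10 min at 25 °C; inhibitor 0.01–100 μM. IC50 from a four-parameter fit of hydrolysis rate; ≥3 independent experiments.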

[3] = Chemical stability of compound in cell culture conditions at pH 7.4 HEPES buffer measured after 15 mins by HPLC/MS analysis; assay type: physicochemical; details: read-out: Stabilty
How it was run: (§2)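 Compound incubated under simulated cell-assay conditions (HEPES pH 7.4) and analysed by HPLC/MS after 15 min, 90 min and 20 h. Stability is the compound peak integral in the 210 nm UV trace as a fraction of the total integral.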

[4] = Chemical stability of compound in cell culture conditions at pH 7.4 HEPES buffer measured after 20 hrs by HPLC/MS analysis; assay type: physicochemical; details: read-out: Stabilty; how it was run: as §2
[5] = molecular target: Chymotrypsin (Homo sapiens) (UniProt Q99895+P17538+P40313+Q6GPI1); experiment: Inhibition of Chymotrypsin (unknown origin) assessed as residual enzyme activity at 20 uM by FRET assay relative to control; assay type: protein assay
How it was run: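 α-Chymotrypsin in 50 mM Tris pH 8.0, 100 mM NaCl with Succ-Leu-Tyr-AMC. Compound at 20 µM, read every 30 s for 10 min at 25 °C. Residual activity is relative to DMSO control; mean ± SD, ≥3 independent measurements.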

[6] = Chemical stability of compound in tris assay buffer at pH 9 measured after 20 hrs by HPLC/MS analysis; assay type: physicochemical; details: pH 9, 20 h
How it was run: (§3)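 Compound incubated in protease assay buffer (Tris pH 9.0) under simulated assay conditions and analysed by HPLC/MS after 15 min, 90 min and 20 h. Stability is the compound peak integral in the 210 nm UV trace as a proportion of the total integral.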

[7] = molecular target: Prothrombin (Homo sapiens) (UniProt P00734); experiment: Inhibition of Thrombin (unknown origin) assessed as residual enzyme activity at 20 uM by FRET assay relative to control
How it was run: (§4)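 Compound at 20 µM, read every 30 s for 10 min at 25 °C. Residual activity is relative to DMSO control; mean ± SD, ≥3 independent measurements.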

[8] = system: Zika virus; experiment: Antiviral activity against ZIKV H/PF/2013 infected in human Huh7 cells assessed as decrease in viral RNA expression at 10 uM measured up to 96 hrs by renilla luciferase assay; assay type: functional, organism-based; details: Huh-7, time hrs <=96
How it was run: (§5)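 Huh7 cells electroporated with in vitro transcribed ZIKV H/PF/2013 subgenomic replicon RNA (Renilla luciferase, coelenterazine substrate). Compound at 10 µM or DMSO is added 4 h post-electroporation in medium with 15 mM HEPES and replenished at 48 h. Lysates are taken at 4, 24, 48, 72 and 96 h and normalized to the 4 h input value. Duplicate reads; mean ± SD, n = 3.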

[9] = molecular target: T1, Sortase A (Staphylococcus aureus) (UniProt Q9S446); experiment: Inhibition of staphylococcus aureus Sortase A protease assessed as residual enzyme activity at 20 uM by FRET assay relative to control; how it was run: as §4
T1 sequence (whole entry): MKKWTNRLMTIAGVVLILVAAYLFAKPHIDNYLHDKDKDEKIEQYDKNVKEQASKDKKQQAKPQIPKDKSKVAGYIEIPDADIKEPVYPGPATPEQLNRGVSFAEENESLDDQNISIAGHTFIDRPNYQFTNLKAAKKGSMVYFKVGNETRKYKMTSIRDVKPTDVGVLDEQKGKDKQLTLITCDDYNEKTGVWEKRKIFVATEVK

[10] = system: Severe acute respiratory syndrome coronavirus 2; experiment: Inhibition of SARS-CoV-2 Main protease assessed as residual enzyme activity at 20 uM by FRET assay relative to control
How it was run: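 Compound at 20 μM; fluorescence read every 30 s for 10 min at 25 °C. Residual activity expressed relative to DMSO control; mean of ≥3 independent measurements.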

[11] = Chemical stability of compound in cell culture conditions at pH 7.4 HEPES buffer measured after 90 mins by HPLC/MS analysis; assay type: physicochemical; details: read-out: Stabilty; how it was run: as §2
[12] = Chemical stability of compound in tris assay buffer at pH 9 measured after 90 mins by HPLC/MS analysis; assay type: physicochemical; details: pH 9, 1.5 h; how it was run: as §3
[13] = Inhibition of Rhodesain (unknown origin) assessed as residual enzyme activity at 20 uM by FRET assay relative to control
How it was run: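 Compound at 20 µM, fluorescence read every 30 s for 10 min at 25 °C. Residual activity is relative to DMSO control; mean ± SD, ≥3 independent measurements.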

[14] = molecular target: Genome polyprotein (dengue virus type 2, UniProt P29990); experiment: Inhibition of DENV2 NS2B-NS3 protease expressed in Escherichia coli BL21(DE3) using Boc-Gly-Arg-Arg-AMC as substrate by FRET assay; how it was run: as §1
[15] = molecular target: Trypsin (Homo sapiens) (UniProt P07477+P07478+P35030); experiment: Inhibition of Trypsin (unknown origin) assessed as residual enzyme activity at 20 uM by FRET assay relative to control; assay type: protein assay
How it was run: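 Trypsin in 50 mM Tris pH 8.0, 100 mM NaCl, 5 mM EDTA with 40 µM Z-Phe-Arg-AMC. Compound at 20 µM, read every 30 s for 10 min at 25 °C. Residual activity is relative to DMSO control; mean ± SD, ≥3 independent measurements.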

[16] = Chemical stability of compound in tris assay buffer at pH 9 measured after 15 mins by HPLC/MS analysis; assay type: physicochemical; details: pH 9, 0.25 h; how it was run: as §3
[17] = system: Huh-7; experiment: Cytotoxicity against human Huh-7 cells assessed as cell viability after 96 hrs by CellTiter-Glo Luminescent cell viability assay; assay type: cell-based; details: huh-7, 96 h
How it was run: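 Huh7 cells seeded at 4×10^3 per well and treated one day later with 1.25–40 µM compound or DMSO for 96 h. ATP-based luminescent viability read-out, normalized to untreated cells.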

[18] = molecular target: Nonstructural protein 3 (Zika virus, UniProt A0A024AXB9); experiment: Inhibition of ZIKV NS2B-NS3 protease expressed in Escherichia coli BL21(DE3) using Boc-Gly-Arg-Arg-AMC as substrate by FRET assay
How it was run: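 His-tagged ZIKV NS2B/NS3 protease in 50 mM Tris pH 9.0, 20% glycerol, 1 mM CHAPS with 100 µM Boc-Gly-Arg-Arg-AMC. Dilution series 0.01–100 µM, read every 30 s for 10 min at 25 °C. IC50 from a four-parameter fit of hydrolysis rate; mean ± SD of ≥3 independent measurements.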

[19] = molecular target: Urokinase-type plasminogen activator (Homo sapiens) (UniProt P00749); experiment: Inhibition of Urokinase plasminogen activator (unknown origin) assessed as residual enzyme activity at 20 uM by FRET assay relative to control
How it was run: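 Urokinase plasminogen activator in 50 mM Tris pH 7.4, 50 mM NaCl, 0.5 mM EDTA with 240 µM Z-Gly-Gly-Arg-AMC. Compound at 20 µM, read every 30 s for 10 min at 25 °C. Residual activity is relative to DMSO control; mean ± SD, ≥3 independent measurements.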

[20] = molecular target: T2, Nonstructural protein 3 (Zika virus) (UniProt A0A024AXB9); experiment: Inhibition of ZIKV NS2B-NS3 protease expressed in Escherichia coli BL21(DE3) using Boc-Gly-Arg-Arg-AMC as substrate at 200 uM by FRET assay
How it was run: (§6)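 His-tagged NS2B/NS3 protease, purified by Ni affinity and size exclusion, in 50 mM Tris pH 9.0, 20% glycerol, 1 mM CHAPS with 100 µM Boc-Gly-Arg-Arg-AMC. Fluorescence is read every 30 s for 10 min at 25 °C. Percent inhibition is at a single inhibitor concentration of 20, 100 or 200 µM; ≥3 independent measurements.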

[21] = molecular target: Genome polyprotein (dengue virus type 2) (UniProt P29990); experiment: Inhibition of DENV2 NS2B-NS3 protease expressed in Escherichia coli BL21(DE3) using Boc-Gly-Arg-Arg-AMC as substrate at 200 uM by FRET assay; how it was run: as §6
[22] = molecular target: T2, Nonstructural protein 3 (Zika virus); experiment: Inhibition of ZIKV NS2B-NS3 protease expressed in Escherichia coli BL21(DE3) using Boc-Gly-Arg-Arg-AMC as substrate at 100 uM by FRET assay; how it was run: as §6
[23] = molecular target: Genome polyprotein (dengue virus type 2) (UniProt P29990); experiment: Inhibition of DENV2 NS2B-NS3 protease expressed in Escherichia coli BL21(DE3) using Boc-Gly-Arg-Arg-AMC as substrate at 100 uM by FRET assay; how it was run: as §6
[24] = system: Zika virus; experiment: Antiviral activity against ZIKV H/PF/2013 infected in human Huh7 cells assessed as decrease in viral RNA expression at 10 uM measured up to 72 hrs by renilla luciferase assay; assay type: functional, organism-based; details: Huh-7, time hrs <=72; how it was run: as §5

SMILES	remaining at 0.25 h [3]	remaining at 20 h [4]	Activity [5]	Stabilty [6]	Activity [7]	Activity [9]	Activity [10]	remaining at 1.5 h [11]	Stabilty [12]	Activity [13]	IC50 [14]	Activity [15]	Stabilty [16]	IC50 [18]	Activity [19]	other results
COc1cc2nc(NC(=O)c3ccc(I)cc3)sc2cc1OC																Activity [1]: Active
O=C(Nc1ccccc1)c1cc2cc(O)c(O)cc2o1	95%	95%	58%	83%	97%	64%	52%	95%	83%	93%	0.69 µM	96%	83%	1.04 µM	91%	IC50 [2]: 0.73 µM; Activity [8]: Active; Activity [17]: Non-Toxic; Activity [1]: Active
O=C(Nc1ccccc1)c1nc2cc(O)c(O)cc2s1	95%	95%		88%				95%	94%		27 µM		95%	9.19 µM		
Nc1cc2cc(C(=O)Nc3ccccc3)oc2cc1O																inhibition [20]: 52%; inhibition [21]: 34%
O=C(Nc1nc2cc(O)c(O)cc2s1)c1ccccc1	95%	95%	77%	83%	75%	57%	90%	95%	61%	91%	27 µM	80%	67%	9.19 µM	100%	
O=C(Nc1ccccc1)c1cc2ccc(O)cc2o1																inhibition [20]: inactive; inhibition [21]: inactive
O=C(Nc1ccccc1)c1cc2cc([N+](=O)[O-])c(O)cc2o1																inhibition [20]: 48%; inhibition [21]: 19%
O=C(Nc1ccccc1)c1cc2c(O)cc(O)cc2o1																inhibition [22]: 62%; inhibition [23]: 51%
O=C(Nc1nc2cc(O)c(O)cc2s1)C(c1ccccc1)c1ccccc1	95%	95%	96%	83%	95%	73%	77%	95%	83%	86%	11.1 µM	85%	83%	0.95 µM	62%	Activity [17]: Non-Toxic; Activity [1]: Active
O=C(Nc1ccccc1)[C@@H]1CCCCN1C(=O)c1cc2cc(O)c(O)cc2o1			77%		93%	74%	57%			90%	4.73 µM	95%		2.9 µM	94%	
Cc1ccc(S(=O)(=O)N2CCC[C@@H]2C(=O)Nc2nc3cc(O)c(O)cc3s2)cc1			100%		97%	83%	94%			93%		96%			100%	
O=C(Nc1ccccc1)[C@@H]1CCCN1C(=O)c1cc2cc(O)c(O)cc2o1	95%	95%	78%	83%	81%	81%	99%	95%	83%	93%	6.43 µM	88%	83%	2.43 µM	82%	
O=C(Nc1ccccc1)c1cc2cc(O)ccc2o1																inhibition [20]: inactive; inhibition [21]: inactive
COc1cc2nc(NC(=O)C(c3ccccc3)c3ccccc3)sc2cc1OC																Activity [24]: inactive; Activity [1]: Active
